From PubChem
Rows were chosen to be rich in hits. Some 1.4% of all compounds tested hit in one or more screens of this group.
SR-BI DiI-HDL act – activators of SR-BI mediated DiI-HDL uptake, primary screen, ldlA[mSR-BI] CHO cells, DiI fluorescence; 3 h; 100 = double the neutral-control signal; activation, % at 12.5 µM; actives 0.096% (n = 320,000);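 active means mean replicate activation of at least 60% and every replicate at or above 60%; inconclusive means mean or all-replicate condition met, but not both; inactive means mean below 60% and not all replicates reaching 60%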
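Assay system: CHO ldlA[mSR-BI] cells, LDL receptor-null, SR-BI overexpressing; medium: Ham's F12 with 0.5% BSA, HEPES 25 mM, pH 7.4; also added: DiI-HDL 10 µg/mL; timing: 3 h uptake period with compound, 37 °C; signal: DiI fluorescence, bottom read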
Vif imaging – HIV Vif self-association inhibitors, primary screen, imaging, HEK293T, single point | HEK293T cells, Vif self-association by quenched fluorescence, 24 h | inhibition, % at 7.49 µM | actives 0.35% (n = 340,000); in the data active means inhibition above about 50%, passing the limit was not always enough; inconclusive means no clear call, values can overlap the other calls; inactive means below about 31%
SR-BI DiI inh – inhibitors of SR-BI mediated HDL lipid uptake, primary screen, ldlA[mSR-BI] cells, fluorescence, single point. ldlA[mSR-BI] CHO cells, DiI-HDL uptake fluorescence, 3 h. inhibition, % at 12.5 µM. actives 0.96% (n = 320,000). AID 488896, 2010;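 active means mean replicate inhibition of at least 70% and a set share of replicates each scoring 70 or more; inconclusive means meets just one of the two criteria; inactive means fails both criteria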
PKA-R2B act – activators of PKA-R2B holoenzyme, primary screen, biochemical, fluorescence polarization, Cy5-IP20, human. cAMP-dependent protein kinase catalytic subunit beta (Homo sapiens) + cAMP-dependent …. PKA-R2B holoenzyme dissociation; R2B truncated from residue 108, S112A mutant; 0% DMSO only, 100% 113 µM cGMP. activation, % at 11.4 µM. actives 0.079% (n = 340,000). AID 504700, 2011;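 active means activation above a cutoff set at the mean over all compounds plus 3 SD, cut at about 18% in these data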;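 further: higher means more holoenzyme dissociation and a rise in polarization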
Target sequence (P31323 whole entry, looked up, other chains not shown, the tested form may be a part): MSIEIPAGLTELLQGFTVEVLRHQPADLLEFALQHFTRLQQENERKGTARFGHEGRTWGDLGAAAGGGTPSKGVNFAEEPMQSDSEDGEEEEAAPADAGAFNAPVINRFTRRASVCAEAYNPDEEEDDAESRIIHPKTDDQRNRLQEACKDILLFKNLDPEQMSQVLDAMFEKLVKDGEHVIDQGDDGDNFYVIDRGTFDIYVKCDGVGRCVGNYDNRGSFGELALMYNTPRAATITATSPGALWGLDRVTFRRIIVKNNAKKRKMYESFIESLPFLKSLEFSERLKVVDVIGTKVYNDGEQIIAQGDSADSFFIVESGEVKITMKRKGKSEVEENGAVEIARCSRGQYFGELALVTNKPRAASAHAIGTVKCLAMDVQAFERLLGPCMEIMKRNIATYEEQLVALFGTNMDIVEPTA
PKA-R1A act – activators of PKA-R1A holoenzyme, primary screen, biochemical, fluorescence polarization, Cy5-IP20, bovine R1A, mouse PKAc. cAMP-dependent protein kinase type I-alpha regulatory subunit (Bos taurus) + …. PKA-R1A dissociation; scaled: DMSO 0%, 113 µM cGMP 100%. activation, % at 11.4 µM. actives 0.083% (n = 340,000);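 active means percent activation above the mean of all tested compounds plus 3 SD, cut at about 19% in these data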;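 further: higher means more PKAc released from R1A so a rise in polarization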
Numbers stand for hits.

How did C#CCOCCOCCOCCNc1nc(N2CCN(C(=O)CCCCCCCCCCNC(=O)[C@H]([C@@H](C)CC)n3cc(CCCCCN)nn3)CC2)nc(N2CCN(C(=O)CCCCCCCCCCNC(=O)[C@H](CO)n3cc(CCCCCN)nn3)CC2)n1 do in these assays?
SR-BI DiI-HDL act: inactive; Vif imaging: 96; SR-BI DiI inh: inactive; PKA-R2B act: inactive; PKA-R1A act: inactive

How did CC(NC(=O)COC(=O)c1c[nH]c2ccccc12)c1ccccc1 (centres undefined) do in these assays?
SR-BI DiI-HDL act: inactive; Vif imaging: inactive; SR-BI DiI inh: inactive; PKA-R2B act: inactive; PKA-R1A act: inactive

How did O=C(Nc1nc(-c2ccc3c(c2)OCCO3)cs1)c1ccco1 do in these assays?
SR-BI DiI-HDL act: inactive; Vif imaging: inactive; SR-BI DiI inh: inactive; PKA-R2B act: inactive; PKA-R1A act: inactive

Results for CN1CCCCC1(C)C(=O)NCc1ccc(F)cc1 (centres undefined) ?
Vif imaging: inactive

What do the screens show for `CC(=O)Nc1cccc(NC(=O)c2cc(-c3ccccn3)nc3ccc(Cl)cc23)c1`?
SR-BI DiI-HDL act: inactive; Vif imaging: 70; SR-BI DiI inh: inactive; PKA-R2B act: inactive; PKA-R1A act: inactive

How did C=CCNc1ncnc2c1ncn2C1OC(CO)C(O)C1O (centres undefined) do in these assays?
SR-BI DiI-HDL act: inactive; Vif imaging: 60.4; SR-BI DiI inh: inactive; PKA-R2B act: inactive; PKA-R1A act: inactive

What do the screens show for `NC(Cc1ccc(F)cc1)c1csc(Nc2ccc(C(F)(F)F)cn2)n1` (centres undefined)?
Vif imaging: inactive

Results for CCN(CC)c1ccc(/C=N/NC(=O)c2nnn(-c3nonc3N)c2C(C)C)c(O)c1 ?
SR-BI DiI-HDL act: inactive; Vif imaging: inactive; SR-BI DiI inh: 132.6; PKA-R2B act: inactive; PKA-R1A act: inactive

Results for Cc1ccccc1CNC(=O)c1ccc(Cl)c([N+](=O)[O-])c1 ?
SR-BI DiI-HDL act: inactive; Vif imaging: inactive; SR-BI DiI inh: inactive; PKA-R2B act: inactive; PKA-R1A act: inactive

Results for CCOc1ccc(C(=O)Nc2cccc(-c3cc4ccccc4oc3=O)c2)cc1[N+](=O)[O-] ?
SR-BI DiI-HDL act: inactive; Vif imaging: inactive; SR-BI DiI inh: 79.6; PKA-R2B act: inactive; PKA-R1A act: inactive

What do the screens show for `COc1ccccc1NC(=O)N(CCN1CCCC1)Cc1cc2cc(C)ccc2[nH]c1=O`?
SR-BI DiI-HDL act: inactive; Vif imaging: inactive; SR-BI DiI inh: inactive; PKA-R2B act: inactive; PKA-R1A act: inactive

What do the screens show for `COc1ccc([N+](=O)[O-])cc1NC(=O)C(C)N(C)Cc1ccc(Br)cc1` (centres undefined)?
SR-BI DiI-HDL act: inactive; Vif imaging: inactive; SR-BI DiI inh: 75; PKA-R2B act: inactive; PKA-R1A act: inactive

What do the screens show for `CCOC(=O)C1=C(COC(=O)C2(C)CC2(Cl)Cl)NC(=O)NC1c1ccc(OC)cc1` (centres undefined)?
SR-BI DiI-HDL act: inactive; Vif imaging: inactive; SR-BI DiI inh: 73; PKA-R2B act: inactive; PKA-R1A act: inactive

What do the screens show for `O=c1c2c([N+](=O)[O-])cc([N+](=O)[O-])cc2sn1-c1ccc(Br)cc1`?
SR-BI DiI-HDL act: inactive; Vif imaging: inactive; SR-BI DiI inh: 79; PKA-R2B act: inactive; PKA-R1A act: inactive

How did COc1ccc(-c2cc(C(=O)Nc3cccc(Cl)c3)no2)cc1 do in these assays?
SR-BI DiI-HDL act: inactive; Vif imaging: inactive; SR-BI DiI inh: inactive; PKA-R2B act: inactive; PKA-R1A act: inactive

What do the screens show for `CCOC(=O)c1c(C)[nH]c(C(=O)OCc2csc(CC(=O)Nc3ccccc3C)n2)c1C`?
SR-BI DiI-HDL act: inactive; Vif imaging: inactive; SR-BI DiI inh: 81.0; PKA-R2B act: inactive; PKA-R1A act: inactive

How did O=C(Nc1ccc(Cl)c(Cl)c1)N1CCSCC1 do in these assays?
SR-BI DiI-HDL act: 320; Vif imaging: inactive; SR-BI DiI inh: inactive; PKA-R2B act: inactive; PKA-R1A act: inactive
